{"source": "ChEMBL document CHEMBL5303300", "about": "“EUbOPEN Chemogenomics Library - Multiplex” (2023)", "key": {"Fibroblast": {"test_system": "Fibroblast", "assay": "Multiplex assay against human fibroblast", "type": "toxicity, cell-based", "conditions": "number of replicates 2", "outline": "(§1)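 Values for tubulin, mitochondrial-mass and membrane-permeability phenotypes are per cents of cells with healthy nuclei. These cells were identified by CellPathfinder machine-learning gating of live cells that had been stained at seeding with Hoechst33342, BioTracker Green Microtubule Cytoskeleton Dye, MitoTracker Red and Annexin V Alexa Fluor 680 and imaged on a CQ1 microscope at 37°C and 5% CO2 after compound addition. The gating first set Hoechst high-intensity objects apart from normal cells, then split normal cells into healthy, pyknosed or fragmented nuclei, and pyknosed cells into mitotic or apoptotic.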"}, "HEK-293T": {"test_system": "HEK-293T", "assay": "Multiplex assay against HEK293T", "type": "toxicity, cell-based", "conditions": "human, number of replicates 2", "outline": "as §1"}, "[1]": {"conditions": "12 h, 1 µM, compound concentration 1 uM"}, "[2]": {"conditions": "12 h, 10 µM, compound concentration 10 uM"}, "[3]": {"conditions": "24 h, 1 µM, compound concentration 1 uM"}, "[4]": {"conditions": "24 h, 10 µM, compound concentration 10 uM"}, "[5]": {"conditions": "48 h, 1 µM, compound concentration 1 uM"}, "[6]": {"conditions": "48 h, 10 µM, compound concentration 10 uM"}}, "note": "Several values for one entry are separate records, joined by “and”; a condition that tells them apart may be missing. Identical values can stand only once."}
{"compound": "Fc1cccc(-n2cnc3c(NCc4nc5ccc(F)c(F)c5[nH]4)nc(N4CCOCC4)nc32)c1", "values": [{"measurement": "Population Apoptotic (%)", "setting": "Fibroblast; [1]", "value": "46% and 50%"}, {"measurement": "Population Fragmented Nuclei (%)", "setting": "Fibroblast; [1]", "value": "8% and 5%"}, {"measurement": "Population Healthy Nuclei (%)", "setting": "Fibroblast; [1]", "value": "78% and 65%"}, {"measurement": "Population Hoechst High Intensity Objects (%)", "setting": "Fibroblast; [1]", "value": 0, "unit": "%"}, {"measurement": "Population Membrane Permeable-Phenotype (%)", "setting": "Fibroblast; [1]", "value": "5% and 4%"}, {"measurement": "Population Mitochondria Different-Phenotype (%)", "setting": "Fibroblast; [1]", "value": 0, "unit": "%"}, {"measurement": "Population Mitotic Cells (%)", "setting": "Fibroblast; [1]", "value": "53% and 49%"}, {"measurement": "Population Normal (%)", "setting": "Fibroblast; [1]", "value": "99% and 100%"}, {"measurement": "Population Pyknosed Nuclei (%)", "setting": "Fibroblast; [1]", "value": "12% and 28%"}, {"measurement": "Population Tubulin-Different-Phenotype (%)", "setting": "Fibroblast; [1]", "value": "21% and 15%"}, {"measurement": "Total Cell Count", "setting": "Fibroblast; [1]", "value": "211 and 198"}, {"measurement": "Population Apoptotic (%)", "setting": "Fibroblast; [2]", "value": "55% and 40%"}, {"measurement": "Population Fragmented Nuclei (%)", "setting": "Fibroblast; [2]", "value": "6% and 10%"}, {"measurement": "Population Healthy Nuclei (%)", "setting": "Fibroblast; [2]", "value": "63% and 68%"}, {"measurement": "Population Hoechst High Intensity Objects (%)", "setting": "Fibroblast; [2]", "value": 0, "unit": "%"}, {"measurement": "Population Membrane Permeable-Phenotype (%)", "setting": "Fibroblast; [2]", "value": "6% and 8%"}, {"measurement": "Population Mitochondria Different-Phenotype (%)", "setting": "Fibroblast; [2]", "value": "21% and 11%"}, {"measurement": "Population Mitotic Cells (%)", "setting": "Fibroblast; [2]", "value": "44% and 60%"}, {"measurement": "Population Normal (%)", "setting": "Fibroblast; [2]", "value": "99% and 100%"}, {"measurement": "Population Pyknosed Nuclei (%)", "setting": "Fibroblast; [2]", "value": "29% and 21%"}, {"measurement": "Population Tubulin-Different-Phenotype (%)", "setting": "Fibroblast; [2]", "value": "72% and 75%"}, {"measurement": "Total Cell Count", "setting": "Fibroblast; [2]", "value": "152 and 213"}, {"measurement": "Population Apoptotic (%)", "setting": "Fibroblast; [3]", "value": "85% and 72%"}, {"measurement": "Population Fragmented Nuclei (%)", "setting": "Fibroblast; [3]", "value": "12% and 10%"}, {"measurement": "Population Healthy Nuclei (%)", "setting": "Fibroblast; [3]", "value": "44% and 66%"}, {"measurement": "Population Hoechst High Intensity Objects (%)", "setting": "Fibroblast; [3]", "value": 0, "unit": "%"}, {"measurement": "Population Membrane Permeable-Phenotype (%)", "setting": "Fibroblast; [3]", "value": "13% and 5%"}, {"measurement": "Population Mitochondria Different-Phenotype (%)", "setting": "Fibroblast; [3]", "value": 0, "unit": "%"}, {"measurement": "Population Mitotic Cells (%)", "setting": "Fibroblast; [3]", "value": "14% and 27%"}, {"measurement": "Population Normal (%)", "setting": "Fibroblast; [3]", "value": "100% and 99%"}, {"measurement": "Population Pyknosed Nuclei (%)", "setting": "Fibroblast; [3]", "value": "42% and 22%"}, {"measurement": "Population Tubulin-Different-Phenotype (%)", "setting": "Fibroblast; [3]", "value": "25% and 36%"}, {"measurement": "Total Cell Count", "setting": "Fibroblast; [3]", "value": "197 and 196"}, {"measurement": "Population Apoptotic (%)", "setting": "Fibroblast; [4]", "value": "44% and 42%"}, {"measurement": "Population Hoechst High Intensity Objects (%)", "setting": "Fibroblast; [4]", "value": 0, "unit": "%"}, {"measurement": "Population Mitochondria Different-Phenotype (%)", "setting": "Fibroblast; [4]", "value": "57% and 31%"}, {"measurement": "Population Mitotic Cells (%)", "setting": "Fibroblast; [4]", "value": "55% and 57%"}, {"measurement": "Population Normal (%)", "setting": "Fibroblast; [4]", "value": "100% and 99%"}, {"measurement": "Population Pyknosed Nuclei (%)", "setting": "Fibroblast; [4]", "value": "27% and 17%"}, {"measurement": "Population Tubulin-Different-Phenotype (%)", "setting": "Fibroblast; [4]", "value": "100% and 74%"}, {"measurement": "Population Apoptotic (%)", "setting": "Fibroblast; [5]", "value": "85% and 90%"}, {"measurement": "Population Fragmented Nuclei (%)", "setting": "Fibroblast; [5]", "value": "12% and 10%"}, {"measurement": "Population Healthy Nuclei (%)", "setting": "Fibroblast; [5]", "value": "21% and 20%"}, {"measurement": "Population Hoechst High Intensity Objects (%)", "setting": "Fibroblast; [5]", "value": "2% and 0%"}, {"measurement": "Population Membrane Permeable-Phenotype (%)", "setting": "Fibroblast; [5]", "value": "13% and 17%"}, {"measurement": "Population Mitochondria Different-Phenotype (%)", "setting": "Fibroblast; [5]", "value": 2, "unit": "%"}, {"measurement": "Population Mitotic Cells (%)", "setting": "Fibroblast; [5]", "value": "14% and 9%"}, {"measurement": "Population Normal (%)", "setting": "Fibroblast; [5]", "value": "97% and 99%"}, {"measurement": "Population Pyknosed Nuclei (%)", "setting": "Fibroblast; [5]", "value": "66% and 68%"}, {"measurement": "Population Tubulin-Different-Phenotype (%)", "setting": "Fibroblast; [5]", "value": "47% and 28%"}, {"measurement": "Total Cell Count", "setting": "Fibroblast; [5]", "value": "172 and 174"}, {"measurement": "Population Apoptotic (%)", "setting": "Fibroblast; [6]", "value": "77% and 73%"}, {"measurement": "Population Fragmented Nuclei (%)", "setting": "Fibroblast; [6]", "value": "11% and 14%"}, {"measurement": "Population Healthy Nuclei (%)", "setting": "Fibroblast; [6]", "value": "60% and 65%"}, {"measurement": "Population Hoechst High Intensity Objects (%)", "setting": "Fibroblast; [6]", "value": 0, "unit": "%"}, {"measurement": "Population Membrane Permeable-Phenotype (%)", "setting": "Fibroblast; [6]", "value": "1% and 2%"}, {"measurement": "Population Mitochondria Different-Phenotype (%)", "setting": "Fibroblast; [6]", "value": "27% and 23%"}, {"measurement": "Population Mitotic Cells (%)", "setting": "Fibroblast; [6]", "value": "22% and 26%"}, {"measurement": "Population Normal (%)", "setting": "Fibroblast; [6]", "value": 100, "unit": "%"}, {"measurement": "Population Pyknosed Nuclei (%)", "setting": "Fibroblast; [6]", "value": "28% and 19%"}, {"measurement": "Population Tubulin-Different-Phenotype (%)", "setting": "Fibroblast; [6]", "value": "72% and 75%"}, {"measurement": "Total Cell Count", "setting": "Fibroblast; [6]", "value": "140 and 207"}, {"measurement": "Population Apoptotic (%)", "setting": "HEK-293T; [1]", "value": "54% and 71%"}, {"measurement": "Population Fragmented Nuclei (%)", "setting": "HEK-293T; [1]", "value": "7% and 5%"}, {"measurement": "Population Healthy Nuclei (%)", "setting": "HEK-293T; [1]", "value": "81% and 64%"}, {"measurement": "Population Hoechst High Intensity Objects (%)", "setting": "HEK-293T; [1]", "value": "12% and 18%"}, {"measurement": "Population Membrane Permeable-Phenotype (%)", "setting": "HEK-293T; [1]", "value": 2, "unit": "%"}, {"measurement": "Population Mitochondria Different-Phenotype (%)", "setting": "HEK-293T; [1]", "value": "61% and 54%"}, {"measurement": "Population Mitotic Cells (%)", "setting": "HEK-293T; [1]", "value": "45% and 28%"}, {"measurement": "Population Normal (%)", "setting": "HEK-293T; [1]", "value": "87% and 81%"}, {"measurement": "Population Pyknosed Nuclei (%)", "setting": "HEK-293T; [1]", "value": "10% and 29%"}, {"measurement": "Population Tubulin-Different-Phenotype (%)", "setting": "HEK-293T; [1]", "value": "86% and 80%"}, {"measurement": "Total Cell Count", "setting": "HEK-293T; [1]", "value": "334 and 362"}, {"measurement": "Population Apoptotic (%)", "setting": "HEK-293T; [2]", "value": "69% and 80%"}, {"measurement": "Population Fragmented Nuclei (%)", "setting": "HEK-293T; [2]", "value": "1% and 4%"}, {"measurement": "Population Healthy Nuclei (%)", "setting": "HEK-293T; [2]", "value": "80% and 73%"}, {"measurement": "Population Hoechst High Intensity Objects (%)", "setting": "HEK-293T; [2]", "value": "6% and 11%"}, {"measurement": "Population Membrane Permeable-Phenotype (%)", "setting": "HEK-293T; [2]", "value": "2% and 3%"}, {"measurement": "Population Mitochondria Different-Phenotype (%)", "setting": "HEK-293T; [2]", "value": "81% and 68%"}, {"measurement": "Population Mitotic Cells (%)", "setting": "HEK-293T; [2]", "value": "30% and 20%"}, {"measurement": "Population Normal (%)", "setting": "HEK-293T; [2]", "value": "93% and 88%"}, {"measurement": "Population Pyknosed Nuclei (%)", "setting": "HEK-293T; [2]", "value": "18% and 22%"}, {"measurement": "Population Tubulin-Different-Phenotype (%)", "setting": "HEK-293T; [2]", "value": 94, "unit": "%"}, {"measurement": "Total Cell Count", "setting": "HEK-293T; [2]", "value": "319 and 328"}, {"measurement": "Population Apoptotic (%)", "setting": "HEK-293T; [3]", "value": "65% and 77%"}, {"measurement": "Population Fragmented Nuclei (%)", "setting": "HEK-293T; [3]", "value": "3% and 7%"}, {"measurement": "Population Healthy Nuclei (%)", "setting": "HEK-293T; [3]", "value": "83% and 57%"}, {"measurement": "Population Hoechst High Intensity Objects (%)", "setting": "HEK-293T; [3]", "value": "22% and 24%"}, {"measurement": "Population Membrane Permeable-Phenotype (%)", "setting": "HEK-293T; [3]", "value": "0% and 1%"}]}
